# Measured values as given in ChEMBL document CHEMBL1129348, “Effects of modifications of residues in position 3 of dynorphin A(1-11)-NH2 on kappa receptor selectivity and potency” (J Med Chem, 1996).
# Experiments:
# [1] = test system: Opioid receptors mu & kappa (Cavia porcellus); assay: Selectivity ratio between mu and kappa opioid receptor from guinea pig brain homogenate
# Cavia porcellus [2] = organism: Cavia porcellus; assay: Evaluated for its ability to inhibit the electrically evoked contraction of the guinea pig ileum(GPI).; type: functional
# Outline: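 Strips of guinea pig ileum longitudinal muscle–myenteric plexus were electrically stimulated and inhibition of contraction was recorded. IC50 and its standard error came from fitting mean data to the Hill equation by nonlinear least squares. Selected analogues were retested with 1000 nM CTAP as mu antagonist to look for a shift.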
# Mu-type opioid receptor = Mu-type opioid receptor (Cavia porcellus, UniProt P97266); assay: Inhibition of binding [3H]DAMGO at Opioid receptor mu 1 of guinea pig brain membrane (GPB) homogenates.
# Mu-type opioid receptor, sequence (P97266 whole entry): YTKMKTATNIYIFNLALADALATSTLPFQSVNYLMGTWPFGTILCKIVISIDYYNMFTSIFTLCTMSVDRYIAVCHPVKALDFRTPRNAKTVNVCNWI
# Outline: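 Membranes from whole brains of adult male guinea pigs (200–400 g). Displacement of [3H]DAMGO at 1.0 nM for mu sites, with 180 min incubation. Values come from at least three independent measurements and are given as mean ± SEM.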
# [3] = Ratio between IC50 of GPI and GPB; type: functional
# [4] = test system: Opioid receptors delta & kappa (Cavia porcellus); assay: Selectivity ratio between delta and kappa opioid receptor from guinea pig brain homogenate
# [5] = biological target: Kappa-type opioid receptor (Cavia porcellus, UniProt P41144); assay: Inhibition of binding [3H][…] at Opioid receptor kappa 1 of guinea pig brain membrane (GPB) homogenates.
# Kappa-type opioid receptor, sequence (P41144 whole entry): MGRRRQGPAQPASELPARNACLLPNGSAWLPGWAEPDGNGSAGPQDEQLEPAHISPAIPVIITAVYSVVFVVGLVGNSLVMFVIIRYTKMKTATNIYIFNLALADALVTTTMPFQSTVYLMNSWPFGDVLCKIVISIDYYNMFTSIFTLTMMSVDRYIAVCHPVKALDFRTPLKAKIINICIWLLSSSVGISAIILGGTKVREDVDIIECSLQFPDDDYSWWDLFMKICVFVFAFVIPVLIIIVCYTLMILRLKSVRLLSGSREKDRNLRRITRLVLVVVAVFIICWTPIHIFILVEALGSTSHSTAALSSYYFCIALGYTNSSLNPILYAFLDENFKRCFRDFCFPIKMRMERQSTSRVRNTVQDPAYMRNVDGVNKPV
# Outline: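 Whole-brain membranes from adult male guinea pigs (200–400 g) were used. Mean ± SEM of three or more independent measurements.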
# Cavia porcellus [6] = organism: Cavia porcellus; assay: Ability to inhibit the electrically evoked contraction of the guinea pig ileum(GPI).at concentration of 60 uM; type: functional
# Cavia porcellus [7] = organism: Cavia porcellus; assay: Compound was evaluated for its ability to inhibit the electrically evoked contraction of the guinea pig ileum(GPI).at concentration of 60 uM; type: functional
# Cavia porcellus [8] = organism: Cavia porcellus; assay: Ability to inhibit the electrically evoked contraction of the guinea pig ileum(GPI)at concentration of 30 uM; type: functional
# [9] = biological target: Delta-type opioid receptor (Mus musculus) (UniProt P32300); assay: Agonistic activity towards Opioid receptor delta 1 was determined by evaluating the inhibitory activity towards electrically stimulated mouse vas deferens; details: concentration not given here
# Delta-type opioid receptor (Mus musculus), sequence (P32300 whole entry, looked up): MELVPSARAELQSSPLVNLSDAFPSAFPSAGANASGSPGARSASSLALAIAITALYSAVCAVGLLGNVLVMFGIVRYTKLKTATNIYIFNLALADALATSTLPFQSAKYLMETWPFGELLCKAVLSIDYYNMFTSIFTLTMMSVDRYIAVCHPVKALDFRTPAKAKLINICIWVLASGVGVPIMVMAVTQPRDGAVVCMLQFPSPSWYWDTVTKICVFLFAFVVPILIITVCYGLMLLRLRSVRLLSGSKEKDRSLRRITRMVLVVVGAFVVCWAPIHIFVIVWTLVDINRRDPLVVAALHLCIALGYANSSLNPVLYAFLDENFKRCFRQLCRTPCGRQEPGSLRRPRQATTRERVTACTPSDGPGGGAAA
# Cavia porcellus [10] = organism: Cavia porcellus; assay: Ability to inhibit the electrically evoked contraction of the guinea pig ileum(GPI).at concentration of 30 uM; type: functional
smiles,measurement,setting,value
CC[C@H](C)[C@H](NC(=O)[C@H](CCCN=C(N)N)NC(=O)[C@H](CCCN=C(N)N)NC(=O)[C@H](CC(C)C)NC(=O)[C@H](Cc1ccccc1)NC(=O)[C@H](Cc1ccccc1)NC(=O)CNC(=O)[C@@H](N)Cc1ccc(O)cc1)C(=O)N[C@@H](CCCN=C(N)N)C(=O)N1CCC[C@H]1C(=O)N[C@@H](CCCCN)C(N)=O,Ratio,[1],30
same,IC50,Cavia porcellus [2],1.1 nM
same,IC50,Mu-type opioid receptor,27.1 nM
same,Ratio,[3],1.2
same,Ratio,[4],315
same,IC50,[5],0.89 nM
CC[C@H](C)[C@H](NC(=O)[C@H](CCCN=C(N)N)NC(=O)[C@H](CCCN=C(N)N)NC(=O)[C@H](CC(C)C)NC(=O)[C@H](Cc1ccccc1)NC(=O)[C@@H](Cc1ccc(O)cc1)NC(=O)CNC(=O)[C@@H](N)Cc1ccc(O)cc1)C(=O)N[C@@H](CCCN=C(N)N)C(=O)N1CCC[C@H]1C(=O)N[C@@H](CCCCN)C(N)=O,IC50,Mu-type opioid receptor,650 nM
same,Ratio,[3],> 2600
same,inhibition at 60 µM,Cavia porcellus [6],41.7%
same,IC50,[5],23.1 nM
CC[C@H](C)[C@H](NC(=O)[C@H](CCCN=C(N)N)NC(=O)[C@H](CCCN=C(N)N)NC(=O)[C@H](CC(C)C)NC(=O)[C@H](Cc1ccccc1)NC(=O)[C@@H](Cc1ccccc1)NC(=O)CNC(=O)[C@@H](N)Cc1ccc(O)cc1)C(=O)N[C@@H](CCCN=C(N)N)C(=O)N1CCC[C@H]1C(=O)N[C@@H](CCCCN)C(N)=O,Ratio,[1],15
same,IC50,Cavia porcellus [2],370 nM
same,IC50,Mu-type opioid receptor,86 nM
same,Ratio,[3],62
same,Ratio,[4],125
same,IC50,[5],5.9 nM
CC[C@H](C)[C@H](NC(=O)[C@H](CCCNC(=N)N)NC(=O)[C@H](CCCNC(=N)N)NC(=O)[C@H](CC(C)C)NC(=O)[C@H](Cc1ccccc1)NC(=O)[C@@H](CCCCN)NC(=O)CNC(=O)[C@@H](N)Cc1ccc(O)cc1)C(=O)N[C@@H](CCCNC(=N)N)C(=O)N1CCC[C@H]1C(=O)N[C@@H](CCCCN)C(N)=O,IC50,Mu-type opioid receptor,1900 nM
same,IC50,[5],380 nM
CC[C@H](C)[C@H](NC(=O)[C@H](CCCN=C(N)N)NC(=O)[C@H](CCCN=C(N)N)NC(=O)[C@H](CC(C)C)NC(=O)[C@H](Cc1ccccc1)NC(=O)CNC(=O)CNC(=O)[C@@H](N)Cc1ccc(O)cc1)C(=O)N[C@@H](CCCN=C(N)N)C(=O)N1CCC[C@H]1C(=O)N[C@@H](CCCCN)C(N)=O,IC50,Cavia porcellus [2],1 nM
CC[C@H](C)[C@H](NC(=O)CNC(=O)[C@@H](N)Cc1ccc(O)cc1)C(=O)N[C@@H](Cc1ccccc1)C(=O)N[C@@H](CC(C)C)C(=O)N[C@@H](CCCN=C(N)N)C(=O)N[C@@H](CCCN=C(N)N)C(=O)N[C@H](C(=O)N[C@@H](CCCN=C(N)N)C(=O)N1CCC[C@H]1C(=O)N[C@@H](CCCCN)C(N)=O)[C@@H](C)CC,Ratio,[1],22
same,IC50,Cavia porcellus [2],460 nM
same,IC50,Mu-type opioid receptor,860 nM
same,Ratio,[3],12
same,IC50,[5],40 nM
CC[C@H](C)[C@H](NC(=O)[C@H](CCCN=C(N)N)NC(=O)[C@H](CCCN=C(N)N)NC(=O)[C@H](CC(C)C)NC(=O)[C@H](Cc1ccccc1)NC(=O)[C@H](NC(=O)CNC(=O)[C@@H](N)Cc1ccc(O)cc1)[C@@H](C)c1ccccc1)C(=O)N[C@@H](CCCN=C(N)N)C(=O)N1CCC[C@H]1C(=O)N[C@@H](CCCCN)C(N)=O,Ratio,[1],20
same,IC50,Cavia porcellus [2],2800 nM
same,IC50,Mu-type opioid receptor,112 nM
same,Ratio,[3],467
same,Ratio,[4],112
same,IC50,[5],6 nM
CC[C@@H](C)[C@@H](NC(=O)CNC(=O)[C@@H](N)Cc1ccc(O)cc1)C(=O)N[C@@H](Cc1ccccc1)C(=O)N[C@@H](CC(C)C)C(=O)N[C@@H](CCCN=C(N)N)C(=O)N[C@@H](CCCN=C(N)N)C(=O)N[C@H](C(=O)N[C@@H](CCCN=C(N)N)C(=O)N1CCC[C@H]1C(=O)N[C@@H](CCCCN)C(N)=O)[C@@H](C)CC,Inhibition,Cavia porcellus [7],5.7%
same,Ratio,[1],19
same,IC50,Mu-type opioid receptor,1030 nM
same,Ratio,[3],> 1100
same,Ratio,[4],260
same,IC50,[5],55 nM
CC[C@H](C)[C@H](NC(=O)[C@H](CCCN=C(N)N)NC(=O)[C@H](CCCN=C(N)N)NC(=O)[C@H](CC(C)C)NC(=O)[C@H](Cc1ccccc1)NC(=O)[C@H](CCC(=O)O)NC(=O)CNC(=O)[C@@H](N)Cc1ccc(O)cc1)C(=O)N[C@@H](CCCN=C(N)N)C(=O)N1CCC[C@H]1C(=O)N[C@@H](CCCCN)C(N)=O,Ratio,[1],44
same,IC50,Mu-type opioid receptor,6600 nM
same,Ratio,[3],> 200
same,Ratio,[4],20
same,IC50,[5],150 nM
same,inhibition at 30 µM,Cavia porcellus [8],48%
CC[C@H](C)[C@H](NC(=O)[C@H](CCCN=C(N)N)NC(=O)[C@H](CCCN=C(N)N)NC(=O)[C@H](CC(C)C)NC(=O)[C@H](Cc1ccccc1)NC(=O)[C@H](Cc1ccc(O)cc1)NC(=O)CNC(=O)[C@@H](N)Cc1ccc(O)cc1)C(=O)N[C@@H](CCCN=C(N)N)C(=O)N1CCC[C@H]1C(=O)N[C@@H](CCCCN)C(N)=O,IC50,Cavia porcellus [2],220 nM
same,IC50,Mu-type opioid receptor,290 nM
same,Ratio,[3],25
same,IC50,[5],8.9 nM
CC[C@H](C)[C@H](NC(=O)[C@H](CCCNC(=N)N)NC(=O)[C@H](CCCNC(=N)N)NC(=O)[C@H](CC(C)C)NC(=O)[C@H](Cc1ccccc1)NC(=O)[C@@H](CCC(=O)O)NC(=O)CNC(=O)[C@@H](N)Cc1ccc(O)cc1)C(=O)N[C@@H](CCCNC(=N)N)C(=O)N1CCC[C@H]1C(=O)N[C@@H](CCCCN)C(N)=O,IC50,Mu-type opioid receptor,2500 nM
same,IC50,[5],1100 nM
CC[C@H](C)[C@H](NC(=O)[C@H](CCCN=C(N)N)NC(=O)[C@H](CCCN=C(N)N)NC(=O)[C@H](CC(C)C)NC(=O)[C@H](Cc1ccccc1)NC(=O)[C@@H](NC(=O)CNC(=O)[C@@H](N)Cc1ccc(O)cc1)[C@@H](C)c1c(C)cccc1C)C(=O)N[C@@H](CCCN=C(N)N)C(=O)N1CCC[C@H]1C(=O)N[C@@H](CCCCN)C(N)=O,IC50,Cavia porcellus [2],40800 nM
same,IC50,Mu-type opioid receptor,2800 nM
same,Ratio,[3],360
same,IC50,[5],113 nM
CC[C@H](C)[C@H](NC(=O)[C@H](CCCN=C(N)N)NC(=O)[C@H](CCCN=C(N)N)NC(=O)[C@H](CC(C)C)NC(=O)[C@H](Cc1ccccc1)NC(=O)[C@H](CCCCN)NC(=O)CNC(=O)[C@@H](N)Cc1ccc(O)cc1)C(=O)N[C@@H](CCCN=C(N)N)C(=O)N1CCC[C@H]1C(=O)N[C@@H](CCCCN)C(N)=O,inhibition,[9],30%
same,inhibition at 30 µM,Cavia porcellus [10],15.6%
same,Ratio,[1],31
same,IC50,Mu-type opioid receptor,7400 nM
same,Ratio,[3],> 120
same,Ratio,[4],> 330
same,IC50,[5],240 nM
CC[C@H](C)[C@H](NC(=O)[C@H](CCCN=C(N)N)NC(=O)[C@H](CCCN=C(N)N)NC(=O)[C@H](CC(C)C)NC(=O)[C@H](Cc1ccccc1)NC(=O)[C@@H](NC(=O)CNC(=O)[C@@H](N)Cc1ccc(O)cc1)[C@@H](C)c1ccccc1)C(=O)N[C@@H](CCCN=C(N)N)C(=O)N1CCC[C@H]1C(=O)N[C@@H](CCCCN)C(N)=O,Ratio,[1],11
same,IC50,Cavia porcellus [2],2190 nM
same,IC50,Mu-type opioid receptor,1350 nM
same,Ratio,[3],18
same,Ratio,[4],13
same,IC50,[5],121 nM
CC[C@H](C)[C@H](NC(=O)[C@H](CCCN=C(N)N)NC(=O)[C@H](CCCN=C(N)N)NC(=O)[C@H](CC(C)C)NC(=O)[C@H](Cc1ccccc1)NC(=O)[C@@H](CCCN=C(N)N)NC(=O)CNC(=O)[C@@H](N)Cc1ccc(O)cc1)C(=O)N[C@@H](CCCN=C(N)N)C(=O)N1CCC[C@H]1C(=O)N[C@@H](CCCCN)C(N)=O,Ratio,[1],22
same,Ratio,[3],> 260
same,Ratio,[4],> 260
CC[C@H](C)[C@H](NC(=O)[C@H](CCCN=C(N)N)NC(=O)[C@H](CCCN=C(N)N)NC(=O)[C@H](CC(C)C)NC(=O)[C@H](Cc1ccccc1)NC(=O)[C@@H](CCC(=O)O)NC(=O)CNC(=O)[C@@H](N)Cc1ccc(O)cc1)C(=O)N[C@@H](CCCN=C(N)N)C(=O)N1CCC[C@H]1C(=O)N[C@@H](CCCCN)C(N)=O,Ratio,[1],2.3
same,IC50,Cavia porcellus [2],5700 nM
same,Ratio,[3],5
same,Ratio,[4],12
CC[C@H](C)[C@H](NC(=O)[C@H](CCCN=C(N)N)NC(=O)[C@H](CCCN=C(N)N)NC(=O)[C@H](CC(C)C)NC(=O)[C@H](Cc1ccccc1)NC(=O)[C@@H](CCCCN)NC(=O)CNC(=O)[C@@H](N)Cc1ccc(O)cc1)C(=O)N[C@@H](CCCN=C(N)N)C(=O)N1CCC[C@H]1C(=O)N[C@@H](CCCCN)C(N)=O,Ratio,[1],5
same,IC50,Cavia porcellus [2],21000 nM
same,Ratio,[3],55
same,Ratio,[4],42
